This note sets out measurements from ChEMBL document CHEMBL2203161 (Bioorg Med Chem, 2012).

In series [1] the target is T1, Probable linoleate 9S-lipoxygenase 5 (Solanum tuberosum) (UniProt Q43191).
T1 sequence (whole entry): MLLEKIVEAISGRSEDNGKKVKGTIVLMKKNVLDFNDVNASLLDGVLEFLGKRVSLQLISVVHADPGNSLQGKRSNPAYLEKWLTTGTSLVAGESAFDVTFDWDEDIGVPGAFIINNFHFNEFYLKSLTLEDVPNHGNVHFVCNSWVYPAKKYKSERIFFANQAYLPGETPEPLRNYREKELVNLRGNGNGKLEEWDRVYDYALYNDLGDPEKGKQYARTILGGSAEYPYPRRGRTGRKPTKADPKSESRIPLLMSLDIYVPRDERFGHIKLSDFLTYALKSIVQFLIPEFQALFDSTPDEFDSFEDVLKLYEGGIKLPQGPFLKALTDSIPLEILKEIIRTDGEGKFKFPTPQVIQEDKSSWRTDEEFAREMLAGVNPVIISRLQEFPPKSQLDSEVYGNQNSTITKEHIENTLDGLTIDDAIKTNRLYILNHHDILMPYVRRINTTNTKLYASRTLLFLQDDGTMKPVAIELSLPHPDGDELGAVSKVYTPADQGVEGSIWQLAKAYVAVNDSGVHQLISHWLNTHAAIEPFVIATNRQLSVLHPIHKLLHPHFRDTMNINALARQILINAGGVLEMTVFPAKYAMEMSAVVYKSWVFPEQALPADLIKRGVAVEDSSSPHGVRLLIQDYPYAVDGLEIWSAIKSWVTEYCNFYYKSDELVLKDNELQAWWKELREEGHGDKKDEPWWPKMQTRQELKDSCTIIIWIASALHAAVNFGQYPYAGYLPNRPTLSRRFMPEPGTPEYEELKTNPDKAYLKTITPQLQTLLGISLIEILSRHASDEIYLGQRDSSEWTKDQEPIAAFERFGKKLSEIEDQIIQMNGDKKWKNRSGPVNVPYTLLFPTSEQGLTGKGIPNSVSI
As to the kind of experiment: Activation of potato 5-lipoxygenase assessed as residual activity at 50 uM preincubated for 10 mins measured by real-time spectrophotometric analysis relative to untreated control. Put shortly: (§1)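 Single-concentration screen against soybean LOX-1 and potato 5-LOX. Enzyme preincubated 10 min with 50 µM compound. Formation of conjugated diene 13-HPOD from linoleic acid followed spectrophotometrically in real time. Residual activity given as percent of blank without inhibitor. Average of three independent experiments with standard deviations.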

Series [2] addresses T1, Probable linoleate 9S-lipoxygenase 5 (Solanum tuberosum). The conditions noted are these: 6 uM.
The target is the same in series [3]. The conditions noted are these: 50 uM.
Series [4] can be described thus: Critical micelles concentration of the compound in 0.2 M borate buffer at pH 9. In kind it is physicochemical. Put shortly: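 Surface tension plotted against log concentration in 0.2 M borate buffer pH 9.0 at 19 °C (SLO-1 assay conditions). CMC read from the plot.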
Series [5] has as its target T1, Probable linoleate 9S-lipoxygenase 5 (Solanum tuberosum). Description: Inhibition of potato 5-lipoxygenase assessed as residual activity preincubated for 10 mins measured by real-time spectrophotometric analysis. Put shortly: as §1
The target of series [6] is T2, Seed linoleate 13S-lipoxygenase-1 (Glycine max) (UniProt P08170).
T2 sequence (whole entry): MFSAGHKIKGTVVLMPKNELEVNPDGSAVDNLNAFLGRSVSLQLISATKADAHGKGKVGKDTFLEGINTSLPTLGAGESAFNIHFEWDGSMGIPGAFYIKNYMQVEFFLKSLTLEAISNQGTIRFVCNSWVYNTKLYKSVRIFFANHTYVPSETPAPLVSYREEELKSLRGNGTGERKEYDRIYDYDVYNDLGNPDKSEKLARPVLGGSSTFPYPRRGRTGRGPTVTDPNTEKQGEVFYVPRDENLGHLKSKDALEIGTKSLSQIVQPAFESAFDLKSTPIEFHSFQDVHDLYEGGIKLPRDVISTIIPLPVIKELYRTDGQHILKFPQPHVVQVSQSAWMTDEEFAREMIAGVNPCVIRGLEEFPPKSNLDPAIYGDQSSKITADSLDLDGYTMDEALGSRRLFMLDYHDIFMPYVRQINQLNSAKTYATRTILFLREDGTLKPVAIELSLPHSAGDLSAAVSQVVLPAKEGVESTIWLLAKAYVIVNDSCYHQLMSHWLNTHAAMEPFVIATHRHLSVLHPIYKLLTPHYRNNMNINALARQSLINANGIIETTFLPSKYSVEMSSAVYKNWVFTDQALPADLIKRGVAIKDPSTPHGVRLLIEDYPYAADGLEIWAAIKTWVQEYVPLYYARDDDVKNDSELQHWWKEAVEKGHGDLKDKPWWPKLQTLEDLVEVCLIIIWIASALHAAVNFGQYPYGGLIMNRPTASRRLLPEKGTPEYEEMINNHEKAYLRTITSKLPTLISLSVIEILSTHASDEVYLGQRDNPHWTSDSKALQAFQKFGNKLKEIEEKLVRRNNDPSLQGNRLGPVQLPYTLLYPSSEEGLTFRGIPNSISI
Description: Inhibition of soybean lipoxygenase-1 assessed as formation of 13-HPOD from linoleic acid preincubated for 10 mins measured by real-time spectrophotometric analysis.

For series [7], the target named is T1, Probable linoleate 9S-lipoxygenase 5 (Solanum tuberosum). As to the kind of experiment: Activation of potato 5-lipoxygenase assessed as binding constant for substrate bound enzyme preincubated for 10 mins measured by real-time spectrophotometric analysis by Lineweaver-Burk plot. Put shortly:
(§2)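 Potato 5-LOX kinetics: enzyme preincubated without activator or with activator at 12.5, 25 and 50 µM. Conjugated diene formation from linoleic acid followed spectrophotometrically in real time, in 0.1 M phosphate buffer pH 6.3. Lineweaver–Burk plots drawn. K_A, α and β derived from re-plots of 1/Δslope and 1/Δintercept using the non-essential activation equation. n=3, ±S.D.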

Series [8] shares this target. Description: Activation of potato 5-lipoxygenase assessed as increase in residual activity preincubated for 10 mins measured by real-time spectrophotometric analysis. Put shortly:
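Potato 5-LOX in 0.1 M phosphate buffer pH 6.3, preincubated with a range of activator concentrations or without compound (control). Formation of […] from linoleic acid monitored spectrophotometrically in real time. Activity expressed against control. Mean of three independent experiments ±S.D.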

Series [9] shares this target. Description: Activation of potato 5-lipoxygenase assessed as increase in residual activity preincubated for 10 mins measured by real-time spectrophotometric analysis by Lineweaver-Burk plot. Put shortly: as §2
The nature of series [10]: Critical micelles concentration of the compound in 0.1 M phosphate buffer at pH 6.3. In kind it is physicochemical. Put shortly:
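Surface tension measured against log concentration in 0.1 M phosphate buffer pH 6.3 at 25 °C (potato 5-LOX assay conditions). CMC read from the plot.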

The target in series [11] is T3, Seed linoleate 13S-lipoxygenase-1 (Glycine max, UniProt P08170).
T3 sequence (P08170 whole entry): T2 sequence (whole entry)
As to the kind of experiment: Inhibition of soybean lipoxygenase-1 assessed as formation of 13-HPOD from linoleic acid preincubated for 10 mins measured by real-time spectrophotometric analysis.

Series [12] deals with T1, Probable linoleate 9S-lipoxygenase 5 (Solanum tuberosum). As to the kind of experiment: Activation of potato 5-lipoxygenase assessed as increase in enzyme catalytic rate preincubated for 10 mins measured by real-time spectrophotometric analysis relative to untreated control. Put shortly: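 Non-essential activation analysis of potato 5-LOX in 0.1 M phosphate buffer pH 6.3. Linoleic acid conversion read spectrophotometrically after preincubation with 0, 12.5, 25 or 50 µM activator. β, the change in catalytic constant, is taken from the re-plot of 1/Δintercept from Lineweaver–Burk plots. Three independent experiments.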

For series [13], the target named is T3, Seed linoleate 13S-lipoxygenase-1. Description: Inhibition of soybean lipoxygenase-1 assessed as inhibition constant for enzyme-substrate-inhibitor complex by Lineweaver-Burk plot. Put shortly: (§3)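 SLO-1 conversion of linoleic acid monitored spectrophotometrically in 0.2 M borate buffer pH 9.0 with no inhibitor or after preincubation with 6 or 11 µM inhibitor. Vmax and Km (apparent) taken from Lineweaver–Burk intercepts. Ki (free enzyme) and K'i (substrate-bound enzyme) calculated with a mixed-inhibition model. n=3, ±S.D.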

For series [14] the target is unchanged. As to the kind of experiment: Inhibition of soybean lipoxygenase-1 assessed as inhibition constant for enzyme-inhibitor complex by Lineweaver-Burk plot. Put shortly: as §3

Each structure is given as a SMILES string. Active and inactive are the calls of the source. No cut-off for these calls is given here.

As for `CCCCCCCc1ccc(CCc2cccc(O)c2C(=O)O)cc1`, in [1], the result was Active and the fold change (FC) was determined as 3.
What is called inhibition is the relative decrease from the control value, in per cent. With `CCCCCCCCCCCCCCCc1cccc(O)c1C(=O)O` [ANACARDIC ACID], the results for the inhibition in series [2] and in [3] were 30% and 50%, respectively. The compound further came in with a CMC in series [4] of 390 µM.
Take `CCCCCCCCCCCCCCCc1cc(O)cc(O)c1C(=O)O`: the inhibition result in series [5] is “inactive”. Further, the inhibition result in series [6] is “Active”.
On the same counts, the results for `O=C(O)c1c(O)cccc1CCc1ccc2nc(-c3ccccc3)oc2c1` are “inactive” and “Active”.
For the compound `CCCCCCCCCCCCCCCc1cccc(O)c1C(=O)OC`, the inhibition result in [6] is “inactive”.
What is called IC50 is the concentration needed to halve the response being measured. Consider `CCCCCCCCCCCCCCOc1cccc(O)c1C(=O)O`, for which the Ka came to 24 µM in series [7] and 1.8 mM in series [9]. For the same compound, the Activity result in [8] was “Dose-dependent effect”. Further, the CMC in [10] amounted to 208 µM. Besides, in series [11], the IC50 is 55.4 µM. Moreover, the figures for the fold change (FC) in series [12] and in [1] were 1.4 and 3, respectively. In addition, the result in series [1] was Active.
Broadly, the Ki is a measure of affinity in units of concentration, obtained from inhibition or displacement. For the compound `CCCCCCCc1ccc(CCc2cc(O)cc(O)c2C(=O)O)cc1`, the Ki in series [13] amounted to 15.7 µM; in series [14] it was 9.8 µM. The CMC in series [4] was 436 µM. The inhibition result in series [5] is “inactive”. The IC50 in series [11] worked out at 11.1 µM.
`O=C(O)c1c(O)cc(O)cc1CCc1ccc(Cc2nc3ccccc3o2)cc1`: the inhibition result in [5] is “inactive”. The IC50 in [11] was determined as 58.5 µM.
